Screens deposited in PubChem BioAssay by Broad Institute.
GSIS activator = GLuc luminescence reporter in INS-1E cells, primary screen for activators of glucose-dependent secretion of insulin; INS-1E GLuc reporter insulin secretion, 2-3 h; activation, % at 16.6 µM; 0.61% of 370,000 active;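 active = lowest replicate activation of at least 40%, so every replicate reaches that level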
PDI inh = inhibitors of human PDI, primary screen, biochemical, turbidity, single point, plate reader | Protein disulfide-isomerase (Homo sapiens), P07237 | PDI insulin aggregation turbidity, A650, 90 min | inhibition, % at 10 µM | 0.052% of 350,000 active;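 active = mean inhibition across replicates of 30% or more, whatever share of single replicates reach that level; inconclusive = mean inhibition below 30% while every single replicate reaches 30%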
ERp5 block = inhibitors of ERp5-driven insulin aggregation, primary screen, biochemical, turbidity, absorbance 650 nm, single point | inhibition, % at 9.99 µM | AID 651711, 2012 | 0.05% of 350,000 active | 90 min;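 active = mean replicate inhibition above about 25%, with every replicate also reaching it, limit read from the data, passing the limit was not always enough; inconclusive = only one of those two criteria met; inactive = neither criterion met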
Target sequence (Q15084 whole entry, looked up): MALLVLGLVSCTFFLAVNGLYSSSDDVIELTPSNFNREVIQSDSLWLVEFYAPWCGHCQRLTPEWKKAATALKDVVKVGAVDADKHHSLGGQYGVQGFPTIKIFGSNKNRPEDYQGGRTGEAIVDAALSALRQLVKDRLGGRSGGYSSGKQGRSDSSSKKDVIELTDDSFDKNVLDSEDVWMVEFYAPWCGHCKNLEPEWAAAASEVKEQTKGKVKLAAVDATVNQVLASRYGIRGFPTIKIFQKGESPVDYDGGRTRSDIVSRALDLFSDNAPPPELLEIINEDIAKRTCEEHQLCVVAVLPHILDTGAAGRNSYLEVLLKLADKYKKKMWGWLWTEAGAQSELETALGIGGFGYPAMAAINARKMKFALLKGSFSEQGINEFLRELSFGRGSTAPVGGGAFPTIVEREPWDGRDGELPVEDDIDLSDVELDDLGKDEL
Env fusion inh = inhibitors of HIV-1 Env-driven cell-cell fusion, primary screen, HeLa-JRFL effector, CEM21 target cells, luciferase; AID 651610, 2012; inhibition, % at 12.3 µM; 1.1% of 360,000 active;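 active = mean replicate inhibition score of at least 50 and every replicate individually at or above 50; inconclusive = only one of the two criteria met; inactive = mean below 50 and not all replicates reaching 50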
FN deposition inh = inhibitors of fibronectin matrix deposition, primary screen, AH1F cells, Alexa488-fibronectin fluorescence, plate reader | inhibition, % at 12.6 µM | 0.086% of 350,000 active | AH1F fibroblasts, overnight | AID 743247, 2014;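 active = mean inhibition across replicates of 30% or more, regardless of how many single replicates reach that level; inconclusive = mean under 30% yet at least half of replicates reach 30%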
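Material: AH1F fibroblast monolayer depositing Alexa488-labelled fibronectin into matrix / Amount: 10000 AH1F cells per well / Signal: fluorescence 485/525 nm / Medium: DMEM, 2% serum / Compound: single dose, pinned / Incubation: 1 h cell adhesion before compound, then overnight fibronectin incubation / Reagent: Alexa488-FN, 24 nM final / Read-out: inhibition of fibronectin deposition signal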
Numbers stand for hits; . = inactive; ? = inconclusive; / = no result shown; [ ] = remark or other dose. An excerpt weighted towards active compounds, which were near 1.4% of everything screened.

SMILES	GSIS activator	PDI inh	ERp5 block	Env fusion inh	FN deposition inh
COC(=O)C1=C(C)N(Cc2cccc(C(F)(F)F)c2)C(=NCc2ccccc2C(F)(F)F)NC1c1cccc(F)c1 (stereo not given)	166	/	.	.	.
CCOC(=O)c1ccoc1CSCC(=O)N1CCN(S(=O)(=O)c2ccc(C)cc2)CC1	/	.	/	56.0	.
Cc1cccc(Cc2c(C)nc3c(C(=O)N4CCN(Cc5ccc6c(c5)OCO6)CC4)cnn3c2C)c1	/	.	/	.	/
COc1ccc(CCNC(=O)COC(=O)c2ccco2)cc1OC	/	.	/	.	.
CCc1cnc(N2[C@H](C#N)[C@H](c3ccc(C#Cc4ccccc4F)cc3)[C@H]2CO)s1	.	/	.	65[16.7 µM]	.
CCN1C(=O)/C(=C/c2cccs2)N(C)C1=S	/	.	/	.	.
CO[C@@H]1CN(C)C(=O)c2ccc(NS(=O)(=O)c3cn(C)cn3)cc2OC[C@@H](C)N(CC2CC2)C[C@@H]1C	.	/	.	/	.
CCCNC(=O)C[C@@H]1C[C@H]2c3cc(NC(=O)Cc4ccncc4)ccc3O[C@H]2[C@@H](CO)O1	.	/	/	93.3[16.7 µM]	.
O=C(C[C@H]1C=C[C@H](NS(=O)(=O)c2ccc(F)cc2)[C@@H](CO)O1)NCc1ccncn1	.	/	.	.	.
COc1ccc(S(=O)(=O)Nc2ccc3c(c2)C(=O)N([C@@H](C)CO)C[C@H](C)[C@@H](CN(C)Cc2ccc(Cl)c(Cl)c2)OCCCC[C@H](C)O3)cc1	.	/	/	59.4[16.7 µM]	/
CC(C)NC(=O)C1(C)CSCC(=O)N1Cc1cccs1 (stereo not given)	.	/	.	.	.
COc1ccc(NC(=O)CSc2ccccc2)c(OC)c1	/	.	/	/	/
Cc1ccc(C(=O)OCc2ccc3c(c2)OCO3)cc1S(=O)(=O)N1CCCCC1	.	.	/	55.1	/
CCc1cnc(N2[C@H](CO)[C@@H](c3ccccc3-c3ccccc3C)[C@@H]2C#N)s1	.	/	/	/	.
CN(C)CC(=O)Nc1ccc2c(c1)[C@H]1C[C@H](CC(=O)N3CCc4ccccc4C3)O[C@H](CO)[C@H]1O2	.	/	.	.	.
C[C@H]1CN([C@@H](C)CO)C(=O)c2cccc(NC(=O)Nc3cccc4ccccc34)c2O[C@@H]1CN(C)C(=O)Nc1ccc(C(F)(F)F)cc1	.	/	79.4	.	/
CO[C@@H]1CN(C)C(=O)c2cc(NC(=O)Nc3cccc(F)c3)ccc2OC[C@H](C)NC[C@@H]1C	.	/	.	/	.
COc1cccc(S(=O)(=O)N2CC3(CN(C(=O)Nc4cccc(F)c4)[C@@H](CO)c4[nH]c5cc(OC)ccc5c43)C2)c1	.	/	.	93.3[16.7 µM]	/
CCCCn1c(SCC(=O)Nc2ccc3c(c2)OCO3)nc2c1c(=O)n(C)c(=O)n2C	/	.	/	79.0	/
COCCCn1c(-c2ccc(S(=O)(=O)N3CCOCC3)cc2)csc1=Nc1ccccc1	.	.	/	70	.
CN(C[C@H](Cc1ccccc1)N(C[C@H](CC1CCCCC1)N(CCc1ccccc1)N=O)N=O)N=O	.	.	.	67	.
CCCNC(=O)C[C@@H]1C[C@@H]2c3cc(NS(=O)(=O)c4ccccc4)ccc3O[C@@H]2[C@@H](CO)O1	.	/	/	.	.
CCC(=O)N1C[C@@H]2[C@H](c3ccccc31)[C@H](CO)N2Cc1ccc(F)cc1	.	/	.	/	.
O=C(C[C@H]1C=C[C@H](NC(=O)Nc2ccccc2F)[C@H](CO)O1)NCc1ccc(-c2ccccc2)cc1	.	/	.	.	.
OC[C@@H]1CN(Cc2ccccc2)C[C@H](n2cnc3c(NCc4ccncc4)ncnc32)O1	.	.	.	59	.
SMILES	GSIS activator	PDI inh	ERp5 block	Env fusion inh	FN deposition inh
CC[C@@]12C(=O)N(c3cccc(F)c3)C(=O)N1[C@H](c1cccc(C)c1)[C@@H]1C(=O)N(Cc3ccccc3)C(=O)[C@@H]12	.	.	.	.	.
COCCCNC(=O)C[C@H]1C[C@@]2(C(=O)OC)C(=C[C@H](C(C)(C)C)O[C@@H]2C)N(CCC2=CCCCC2)C1=O	/	/	.	59.8	.
COc1ccc(C2=NN(c3ccc(C(=O)O)cc3)C(c3ccc(OC)c(OC)c3)C2)cc1 (stereo not given)	53.1	.	.	.	.
Cc1ccc(/C=C2\SC(=S)N(CCCC(=O)Nc3ccccc3C(=O)O)C2=O)cc1	.	.	.	67.9	/
CCNC(=O)C[C@@H]1CC[C@H]2[C@H](COc3ccc(NC(=O)Nc4ccc(Cl)cc4)cc3C(=O)N2C)O1	.	/	.	.	.
CC(C)CN(C(=O)C(c1ccccc1)c1ccccc1)c1c(N)n(CC(C)C)c(=O)[nH]c1=O	.	.	.	79.3	.
COc1ccc(OC)c(CN2C(=O)c3ccccc3C2C(=O)NCC2CCCO2)c1 (stereo not given)	52.3	.	.	.	.
Cc1ccc(/C=C2\SC(=S)N(CCCC(=O)Nc3ccc(O)cc3)C2=O)cc1	.	.	?	63.6	.
CC(C)CC#Cc1ccc([C@H]2[C@@H](CO)N3CCCCN(S(=O)(=O)Cc4ccccc4)C[C@H]23)cc1	.	/	.	/	/
CCCC/C(O)=C1\C(=O)CC(C)(C)CC1=Nc1ccccc1OC	.	.	.	/	/
O=C(Nc1ccc(C(=O)OC2CCCCC2)cc1)c1ccncc1	.	.	.	74.6	.
O=C(Cc1ccccn1)NCC[C@@H]1CC[C@H](NC(=O)Nc2ccc(Cl)cc2)[C@H](CO)O1	.	/	.	/	/
CCCCc1c(-c2ccccc2OC)ncn1CCc1ccc(OC)cc1	.	/	.	.	.
Cc1ccccc1S(=O)(=O)N[C@@H]1CC[C@H](CCn2cc(-c3ccc(F)cc3)nn2)O[C@H]1CO	.	/	.	.	.
Fc1cccc(-c2nnn3c2nc(Cl)c2ccccc23)c1	44.8	.	.	.	.
CCOC(=O)c1[nH]c2ccc(OC)cc2c1NC(=O)/C=C/c1ccc2c(c1)OCO2	65.6	.	/	.	.
O=C(CCCCCn1c(=S)[nH]c2ccc(N3CCOCC3)cc2c1=O)NCc1ccc(Cl)cc1	.	.	.	.	.
COc1ccc(NC(=O)CN2CCC(C(N)=O)(N3CCCCC3)CC2)cc1	.	.	/	76.7	/
COc1cccc(NC(=O)CN(c2ccccc2OC)S(=O)(=O)c2cccs2)c1	.	.	.	64	.
O=C(NCC1OCCc2ccccc21)c1ccc(NC(=O)c2ccccc2Cl)cc1 (stereo not given)	.	.	/	.	.
C[C@H]1CN([C@@H](C)CO)C(=O)c2c(c3ccccc3n2C)-c2ccccc2CO[C@H]1CN(C)C(=O)Nc1cccc(F)c1	.	/	.	88.0	.
O=C(C1CCOCC1)N1CC2(C1)[C@@H](c1ccccc1)[C@H](CO)N2Cc1ccc(Cl)cc1	.	/	.	/	/
Cc1ccc(S(=O)(=O)N(Cc2ccc(Cl)cc2)c2ccccc2C(=O)NCc2ccco2)cc1	.	.	/	69	.
COc1ccc(CCC(=O)NCCc2ccc(Cl)cc2)cc1	.	.	.	.	.
Cc1ccccc1Nc1c(-c2ccncc2)nc2ccc(Cl)cn12	40.1	.	.	.	.
O=C(c1ccccn1)N1C[C@H]2[C@@H](c3ccccc31)[C@H](CO)N2C(=O)Nc1ccccc1	.	/	.	/	/
O=C(N[C@@H]1CC[C@H](CCNC(=O)C2CCCC2)O[C@@H]1CO)c1ccccn1	.	/	.	.	.
COc1ccccc1CNC(=O)C[C@H]1C[C@@H]2c3cc(NS(=O)(=O)c4ccc(F)cc4)ccc3O[C@@H]2[C@@H](CO)O1	.	/	.	55[16.7 µM]	/
CC(=O)Nc1ccc(/C=C(\C#N)C(=O)NCc2ccccc2)cc1	.	.	.	.	32.9
Cc1noc(C)c1NC(=O)N(C)C[C@@H]1Oc2ccc(NS(=O)(=O)c3c(C)noc3C)cc2C(=O)N([C@@H](C)CO)C[C@@H]1C	.	/	/	.	/
